Drawing on BindingDB's records for doi:10.1021/jm970266p (Universidad Central De Venezuela, 1997), this text covers IC50 for 24 compounds.

As usually defined, the IC50 is the concentration at which inhibition is half-maximal. A low value points to higher potency.

This experiment addresses T1, Falcipain 2 (Plasmodium falciparum, UniProt Q9N6S8).
T1 sequence (Q9N6S8 whole entry): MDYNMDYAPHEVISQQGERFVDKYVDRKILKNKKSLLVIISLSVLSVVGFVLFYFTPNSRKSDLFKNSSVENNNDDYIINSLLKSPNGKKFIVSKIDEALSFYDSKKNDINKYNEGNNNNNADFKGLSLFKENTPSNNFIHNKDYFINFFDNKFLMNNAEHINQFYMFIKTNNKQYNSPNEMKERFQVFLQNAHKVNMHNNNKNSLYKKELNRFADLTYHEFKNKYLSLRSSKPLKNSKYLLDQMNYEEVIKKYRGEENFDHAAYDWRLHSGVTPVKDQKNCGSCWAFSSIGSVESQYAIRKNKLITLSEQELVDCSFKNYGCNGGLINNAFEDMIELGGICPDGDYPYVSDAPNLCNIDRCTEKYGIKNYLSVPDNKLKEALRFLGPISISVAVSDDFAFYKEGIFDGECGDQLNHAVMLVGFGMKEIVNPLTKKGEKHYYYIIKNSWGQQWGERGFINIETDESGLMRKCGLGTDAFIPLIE
The experiment is described as follows: Inhibition of falcipain activity. An outline of the steps:
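Soluble parasite extract containing falcipain (30 nM) preincubated 30 min at room temperature with compound (100× DMSO stocks) and 10 mM DTT in 0.1 M sodium acetate, pH 5.5. Z-Phe-Arg-AMC then added to 50 μM final. Fluorescence (ex 380, em 460 nm) followed continuously for 30 min. Rates compared with DMSO controls. Multiple concentrations tested in duplicate or triplicate; IC50 extrapolated from % control activity curves.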
Compound `COc1cccc(C2CC(=O)C3Sc4cc(F)ccc4N=C3C2)c1OC` (centres undefined) [2-(2,3-Dimethoxy-phenyl)-7-fluoro-2,3-dihydro-1H,10H-phenothiazin-4-one] had an IC50 of 20 µM.

Consider `O=C1CC(c2ccccc2)CC2=Nc3ccc(F)cc3SC12` (centres undefined) [7-Fluoro-2-phenyl-2,3-dihydro-1H,10H-phenothiazin-4-one], for which it took 20 µM to reach half-maximal inhibition (IC50). Compound `COc1cccc(C2CC(=O)C3C(=Nc4ccc(Cl)cc4S3(=O)=O)C2)c1OC` (centres undefined) [7-Chloro-2-(2,3-dimethoxy-phenyl)-5,5-dioxo-2,3,5,10-tetrahydro-1H-5lambda*6*-phenothiazin-4-one] had an IC50 of 4 µM. `COc1ccc(C2CC(=O)C3Sc4cc(Cl)ccc4N=C3C2)cc1` (centres undefined) [7-Chloro-2-(4-methoxy-phenyl)-2,3-dihydro-1H,10H-phenothiazin-4-one] yielded an IC50 of 10 µM. To `CC1(C)CC(=O)C2Sc3cc(Cl)ccc3N=C2C1` (centres undefined) [7-Chloro-2,2-dimethyl-2,3-dihydro-1H,10H-phenothiazin-4-one] belongs 30 µM.

Regarding `O=C1CC(c2ccc(Cl)cc2Cl)CC2=Nc3ccc(Cl)cc3S(=O)(=O)C12` (centres undefined) [7-Chloro-2-(2,4-dichloro-phenyl)-5,5-dioxo-2,3,5,10-tetrahydro-1H-5lambda*6*-phenothiazin-4-one], the IC50 turned out to be 30 µM.

Compound `O=C1CC(c2ccccc2)CC2=Nc3ccc(Cl)cc3SC12` (centres undefined) [7-Chloro-2-phenyl-2,3-dihydro-1H,10H-phenothiazin-4-one] registered a 50% inhibitory concentration (IC50) of 10 µM.

For the compound `COc1cccc(C2CC(=O)C3Sc4cc(Cl)ccc4N=C3C2)c1` (centres undefined) [7-Chloro-2-(3-methoxy-phenyl)-2,3-dihydro-1H,10H-phenothiazin-4-one], the IC50 is 20 µM. In turn, `COc1ccc(C2CC(=O)C3C(=Nc4ccc(F)cc4S3(=O)=O)C2)cc1OC` (centres undefined) [2-(3,4-Dimethoxy-phenyl)-7-fluoro-5,5-dioxo-2,3,5,10-tetrahydro-1H-5lambda*6*-phenothiazin-4-one] registered an IC50 of 5 µM.

`O=C1CC(c2ccc(Cl)cc2Cl)CC2=Nc3ccc(F)cc3SC12` (centres undefined) [2-(2,4-Dichloro-phenyl)-7-fluoro-2,3-dihydro-1H,10H-phenothiazin-4-one] came in with an IC50 of 10 µM.

As to `O=C1CC(c2ccc(Cl)cc2)CC2=Nc3ccc(F)cc3SC12` (centres undefined) [2-(4-Chloro-phenyl)-7-fluoro-2,3-dihydro-1H,10H-phenothiazin-4-one], it took 5 µM to reach half-maximal inhibition (IC50). Regarding `CC1(C)CC(=O)C2C(=Nc3ccc(F)cc3S2(=O)=O)C1` (centres undefined) [7-Fluoro-2,2-dimethyl-5,5-dioxo-2,3,5,10-tetrahydro-1H-5lambda*6*-phenothiazin-4-one], the IC50 worked out at 5 µM. To `O=C1CC(c2ccc(Cl)cc2Cl)CC2=Nc3ccc(Cl)cc3SC12` (centres undefined) [7-Chloro-2-(2,4-dichloro-phenyl)-2,3-dihydro-1H,10H-phenothiazin-4-one] belongs 10 µM; to `COc1ccc(C2CC(=O)C3Sc4cc(Cl)ccc4N=C3C2)cc1OC` (centres undefined) [7-Chloro-2-(3,4-dimethoxy-phenyl)-2,3-dihydro-1H,10H-phenothiazin-4-one], 30 µM. On to `COc1ccc(C2CC(=O)C3C(=Nc4ccc(Cl)cc4S3(=O)=O)C2)cc1` (centres undefined) [7-Chloro-2-(4-methoxy-phenyl)-5,5-dioxo-2,3,5,10-tetrahydro-1H-5lambda*6*-phenothiazin-4-one], for which the IC50 amounted to 30 µM. Turning to `COc1cccc(C2CC(=O)C3Sc4cc(F)ccc4N=C3C2)c1` (centres undefined) [7-Fluoro-2-(3-methoxy-phenyl)-2,3-dihydro-1H,10H-phenothiazin-4-one], inhibition was half-maximal at 20 µM (IC50). In turn, `O=C1CC(c2ccccc2)CC2=Nc3ccc(Cl)cc3S(=O)(=O)C12` (centres undefined) [7-Chloro-5,5-dioxo-2-phenyl-2,3,5,10-tetrahydro-1H-5lambda*6*-phenothiazin-4-one] displayed an IC50 of 4 µM. `O=C1CC(c2ccc(Cl)cc2)CC2=Nc3ccc(Cl)cc3SC12` (centres undefined) [7-Chloro-2-(4-chloro-phenyl)-2,3-dihydro-1H,10H-phenothiazin-4-one]: half-maximal inhibition (IC50) required 4 µM.

As for `CC1(C)CC(=O)C2C(=Nc3ccc(Cl)cc3S2(=O)=O)C1` (centres undefined) [7-Chloro-2,2-dimethyl-5,5-dioxo-2,3,5,10-tetrahydro-1H-5lambda*6*-phenothiazin-4-one], half-maximal inhibition (IC50) required 5 µM.

With `COc1ccc(C2CC(=O)C3Sc4cc(F)ccc4N=C3C2)cc1OC` (centres undefined) [2-(3,4-Dimethoxy-phenyl)-7-fluoro-2,3-dihydro-1H,10H-phenothiazin-4-one], the IC50 was determined as 20 µM.

`COc1cccc(C2CC(=O)C3Sc4cc(Cl)ccc4N=C3C2)c1OC` (centres undefined) [7-Chloro-2-(2,3-dimethoxy-phenyl)-2,3-dihydro-1H,10H-phenothiazin-4-one]: the IC50 came out at 10 µM. As for `COc1cccc(C2CC(=O)C3C(=Nc4ccc(F)cc4S3(=O)=O)C2)c1` (centres undefined) [7-Fluoro-2-(3-methoxy-phenyl)-5,5-dioxo-2,3,5,10-tetrahydro-1H-5lambda*6*-phenothiazin-4-one], the IC50 amounted to 5 µM.

Regarding `O=C1CC(c2ccc(Cl)cc2)CC2=Nc3ccc(F)cc3S(=O)(=O)C12` (centres undefined) [2-(4-Chloro-phenyl)-7-fluoro-5,5-dioxo-2,3,5,10-tetrahydro-1H-5lambda*6*-phenothiazin-4-one], 5 µM corresponded to half-maximal inhibition (IC50).

With `O=C1CC(c2ccc(Cl)cc2)CC2=Nc3ccc(Cl)cc3S(=O)(=O)C12` (centres undefined) [7-Chloro-2-(4-chloro-phenyl)-5,5-dioxo-2,3,5,10-tetrahydro-1H-5lambda*6*-phenothiazin-4-one], 4 µM corresponded to half-maximal inhibition (IC50).
